The source of these data is ChEMBL document CHEMBL4610026, “Design, synthesis and evaluation of protein disulfide isomerase inhibitors with nitric oxide releasing activity” (Bioorg Med Chem Lett, 2020).

Data set [1] concerns HeLa. The experiment in a line: Antiproliferative activity against human HeLa cells assessed as cell growth inhibition by CCK-8 assay. The data set is classed as functional, cell-based.
The subject of data set [2] is SH-SY5Y. The experiment in a line: Antiproliferative activity against human SH-SY5Y cells assessed as cell growth inhibition at 600 uM by CCK-8 assay relative to control. The data set is classed as functional. The settings on record: read-out: GI.
The test system of the next data set is HEK-293T. Description: Cytotoxicity against human HEK293T cells assessed as cell growth inhibition. The data set is classed as cell-based.
The test system of data set [3] is SH-SY5Y. The experiment in a line: Antiproliferative activity against human SH-SY5Y cells assessed as cell growth inhibition by CCK-8 assay. The data set is classed as functional, cell-based.
For data set [4], the species on record is Homo sapiens. The experiment in a line: Nitrosylation activity at recombinant PDI (unknown origin) assessed as generation of S-nitrosylated PDI at 600 uM measured after 30 mins in presence of dithiothreitol by biotin switch assay based Western blot analysis. In short, it runs like this: (§1)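 Biotin-switch detection of S-nitrosylated PDI: 400 ng purified recombinant PDI exposed to NO donor (1, 50, 300 or 600 μM) for 30 min, or left untreated.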

The subject of data set [5] is HeLa. The experiment in a line: Antiproliferative activity against human HeLa cells assessed as cell growth inhibition at 600 uM by CCK-8 assay relative to control. As to conditions: read-out: GI. The format is functional.
In data set [6] the target is T1, Protein disulfide-isomerase (Bos taurus) (UniProt P05307).
T1 sequence (whole entry): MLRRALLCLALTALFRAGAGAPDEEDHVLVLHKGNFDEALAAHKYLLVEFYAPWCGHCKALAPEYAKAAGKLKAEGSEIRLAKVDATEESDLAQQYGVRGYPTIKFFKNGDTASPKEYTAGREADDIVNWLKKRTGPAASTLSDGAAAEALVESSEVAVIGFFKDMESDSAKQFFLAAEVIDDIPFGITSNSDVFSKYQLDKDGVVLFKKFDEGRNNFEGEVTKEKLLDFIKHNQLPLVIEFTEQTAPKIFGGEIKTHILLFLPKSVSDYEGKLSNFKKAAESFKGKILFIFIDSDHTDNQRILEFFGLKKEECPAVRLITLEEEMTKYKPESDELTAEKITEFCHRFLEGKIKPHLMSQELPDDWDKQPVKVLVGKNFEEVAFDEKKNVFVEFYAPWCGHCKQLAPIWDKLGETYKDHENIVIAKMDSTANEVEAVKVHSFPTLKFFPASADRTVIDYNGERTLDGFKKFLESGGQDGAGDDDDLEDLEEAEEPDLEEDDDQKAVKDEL
The experiment in a line: Inhibition of bovine liver PDI preincubated for 30 mins followed by insulin addition for 1 hr by insulin-aggregation assay.

The species entered for data set [7] is Homo sapiens. Description: Nitrosylation activity at recombinant PDI (unknown origin) assessed as generation of S-nitrosylated PDI at 600 uM measured after 30 mins by biotin-switch assay based Western blot analysis. In short, it runs like this:
as §1

Data set [8] addresses T1, Protein disulfide-isomerase (Bos taurus). Description: Inhibition of bovine liver PDI at 50 uM preincubated for 30 mins followed by insulin addition for 1 hr by insulin-aggregation assay relative to control.
For data set [9], the system named is HeLa. Description: Antiproliferative activity against human HeLa cells assessed as cell growth inhibition at 5 uM by CCK-8 assay. The format is functional, cell-based.
Data set [10] concerns the target T1, Protein disulfide-isomerase (Bos taurus). As to conditions: 0.1 to 50 uM.
Data set [11] concerns SH-SY5Y. Description: Antiproliferative activity against human SH-SY5Y cells assessed as cell growth inhibition at 5 uM by CCK-8 assay. The data set is classed as functional, cell-based.
The species named for data set [12] is Homo sapiens. Description: Nitrosylation activity at recombinant PDI (unknown origin) assessed as generation of s-nitrosylated PDI at 50 uM measured after 30 mins in presence of dithiothreitol by biotin switch assay based Western blot analysis. The essentials:
as §1

Data set [13] is filed under the species Homo sapiens. The experiment in a line: Nitrosylation activity at recombinant PDI (unknown origin) assessed as generation of S-nitrosylated PDI at 50 uM measured after 30 mins by biotin switch assay based Western blot analysis. The essentials:
as §1

Calls of active or inactive are those of the source. The rule behind the calls is not given here.

In the case of `C#CCOC(=O)C1(C)c2[nH]c3ccccc3c2CCN1C(=O)CN(N=O)c1ccccc1` (stereo not given), the “growth inhibition (GI)” value in the data set on HeLa [1] and in the data set on SH-SY5Y [3] was “Dose-dependent effect” in each case. The inhibition of growth at 600 µM with SH-SY5Y [2] and in the data set with HeLa [5] was 40% each time. Besides, the Activity entry with HEK-293T was “Non-Toxic”. Besides, the outcome in the data set filed under Homo sapiens [4] was inactive. Moreover, the inhibition result in data set [6] is “Dose-dependent effect”; in data set [8], 50%. Besides, the result in the data set filed under Homo sapiens [7] was Active.

As to `C#CCOC(=O)C1(C)c2[nH]c3ccccc3c2CCN1C(=O)CCl` (stereo not given), the “growth inhibition (GI)” value with HeLa [9] and in the data set with SH-SY5Y [11] was “Active” throughout. Besides, in data set [10], the inhibition entry was “Active”.

Consider `N[C@@H](CCC(=O)N[C@@H](CSN=O)C(=O)NCC(=O)O)C(=O)O` [S-NITROSOGLUTATHIONE], for which the “growth inhibition (GI)” value in the data set with HeLa [1] and in the data set with SH-SY5Y [3] was “Active” in each case. For the same compound, the inhibition of growth at 600 µM with SH-SY5Y [2] and in the data set with HeLa [5] was 40% throughout. For the same compound, the result in the data set listed under Homo sapiens [12] was inactive. In addition, the Activity entry in the data set on HEK-293T is listed as “Non-Toxic”. Moreover, the outcome in the data set listed under Homo sapiens [13] was Active. The inhibition entry in data set [8] was “inactive”.
